Drawing on ChEMBL document CHEMBL1121553, “Substituted 6,7-dihydroimidazo[1,2-a]purin-9(4H)-ones” (J Med Chem, 1980), this text covers IC50, ED50 and inhibition in vivo for 21 molecules.

For experiment [1], the species on record is Cavia porcellus. The experiment is described as follows: In vitro bronchodilator activity in isolated guinea pig tracheal spiral preparation. In kind it is functional. To be noted: Trachea. A digest of the protocol: (§1)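 Guinea pig tracheal spiral held under 1.0 g tension, equilibrated 90–120 min to maximal spontaneous tonus. One drug concentration per spiral, ≥3 trials per concentration. Relaxation was expressed as % of that produced by papaverine (10 µg/mL) in the same tissue. Concentrations are bath values in µg/mL; the 50%-relaxation concentration was obtained by regression.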

Experiment [2] relates to Rattus norvegicus. The experiment is described as follows: In vivo bronchodilator activity in methacholine (intravenous) induced bronchospasm in male Harlan-Sprague-Dawley rats when administered intraduodenally; statistically significant inhibition of < 50% at thr stated dose. In kind it is functional.
The subject of experiment [3] is Rattus norvegicus. The experiment is described as follows: Antiallergic activity by passive cutaneous anaphylaxis test in ovalbumin sensitized male Harlan-Sprague-Dawley rats administered perorally. In kind it is functional. As to conditions: po. The gist of the method:
(§2)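 Donor rats got egg albumin im (1 mg/rat) plus killed B. pertussis vaccine ip (2 × 10¹⁰ organisms/rat) and were bled 10–12 days later for IgE-rich antiserum. Recipient rats (100–150 g) were sensitized intradermally with 0.1 mL of 1:2.5 and 1:10 antiserum dilutions.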

Experiment [4] has as its system Rattus norvegicus. Put plainly: In vivo bronchodilator activity in methacholine (intravenous) induced bronchospasm in male Harlan-Sprague-Dawley rats when administered intraduodenally. In kind it is functional.
Experiment [5] deals with Rattus norvegicus. Put plainly: Antiallergic activity was evaluated by inhibition of allergen-induced bronchospasm in male Harlan-Wistar rats when administered intraduodenally 15 min prior to antigen challenge. In kind it is functional. To be noted: intraduodenal.
In experiment [6] the test system is Rattus norvegicus. Put plainly: Antiallergic activity was evaluated by passive cutaneous anaphylaxis test in egg albumin sensitized male Harlan-Sprague-Dawley rats when administered perorally. In kind it is functional. As to conditions: po. A digest of the protocol:
as §2

For experiment [7], the species on record is Cavia porcellus. Put plainly: Evaluation of in vitro bronchodilator activity in isolated guinea pig tracheal spiral preparation. In kind it is functional. As to conditions: Trachea. The gist of the method: as §1
Experiment [8] relates to Rattus norvegicus. The experiment is described as follows: Antiallergic activity by passive cutaneous anaphylaxis test in ovalbumin sensitized male Harlan-Sprague-Dawley rats at 25 mg/kg oral dose (inactive). In kind it is functional, organism-based. Also noted: dose 25 mg/kg. The gist of the method: as §2
Experiment [9] concerns Rattus norvegicus. The experiment is described as follows: Antiallergic activity by passive cutaneous anaphylaxis test in ovalbumin sensitized male Harlan-Sprague-Dawley rats administered orally. In kind it is functional. As to conditions: po. A digest of the protocol: as §2
Experiment [10] deals with Rattus norvegicus. Put plainly: In vivo bronchodilator effect on (intravenous) methacholine-induced bronchospasm in male Harlan-Sprague-Dawley rats at 10 mg/kg intraduodenal dose (inactive). In kind it is functional, organism-based. Also noted: dose 10 mg/kg.
Experiment [11] relates to Rattus norvegicus. Put plainly: Antiallergic activity by passive cutaneous anaphylaxis test in rats by intraduodenal administration. In kind it is functional. A digest of the protocol:
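Recipient male Harlan-Sprague-Dawley or Wistar rats (100–150 g) received 0.1 mL intradermal antiserum at 1:2.5 and 1:10. Donor antiserum came from rats given egg albumin 1 mg im plus killed B. pertussis 2 × 10¹⁰ ip, bled 10–12 days later. After 48 h, drug went intraduodenally under anesthesia, then iv egg albumin 25 mg/kg with Evans blue 25 mg/kg. Read-out was spot-diameter inhibition versus controls, ≥5 rats/dose; ED50 was estimated.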

Experiment [12] concerns Rattus norvegicus. The experiment is described as follows: Antiallergic activity by passive cutaneous anaphylaxis test in rats by intravenous administration. In kind it is functional. The gist of the method:
as §2

Experiment [13] is filed under the species Rattus norvegicus. The experiment is described as follows: Antiallergic activity by passive cutaneous anaphylaxis test in vitro in rats. In kind it is functional. A digest of the protocol:
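Peritoneal mast cells were lavaged from male Harlan-Sprague-Dawley rats (200–300 g) with HBSS containing 0.1% albumin and 5 mM phosphate. Cells were sensitized with IgE antiserum plus heparin for 2 h at 37 °C, then challenged with egg albumin, drug added simultaneously. After 10 min, histamine was measured fluorimetrically; inhibition versus no-drug release, four trials per concentration.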

Experiment [14] has as its system Rattus norvegicus. Put plainly: Percent inhibition of PCA reaction at 33 mg/kg oral dose after 24 hr r. In kind it is functional.

Converted amounts (≈) assume the structure as drawn. The source made the active and inactive calls. No cut-off for these calls is given here.

In the case of `CC(C)CN1C2=NCCN2C(=O)c2[nH]nnc21`, the IC50 in the experiment listed under Cavia porcellus [1] was approximately 200 µg/mL (≈ 854 µM). Also, the ED50 in the experiment on Rattus norvegicus [2] and in the experiment on Rattus norvegicus [3] was more than 30 mg/kg throughout.
Turning to `Cc1nc2c(n1C)C(=O)N1CCN=C1N2CC(C)C`, the concentration for half-maximal inhibition (IC50) in the experiment filed under Cavia porcellus [1] worked out at 36.6 µg/mL (≈ 140 µM).
Take `S=C1c2[nH]cnc2N(Cc2ccc(Cl)cc2)C2=NCCN12`: in the experiment filed under Cavia porcellus [1], it took 5.1 µg/mL (≈ 16 µM) to reach half-maximal inhibition (IC50). Further, the ED50 in the experiment on Rattus norvegicus [2] is more than 30 mg/kg.
The molecule `C[C@@H]1N=C2N(Cc3ccc(Cl)cc3)c3[nH]cnc3C(=O)N2[C@H]1C` registered a half-inhibitory concentration (IC50) in the experiment filed under Cavia porcellus [1] of 1.1 µg/mL (≈ 3.34 µM). In addition, the values for the ED50 in the experiment on Rattus norvegicus [4], with Rattus norvegicus [5] and in the experiment with Rattus norvegicus [6] were 5 mg/kg, 2.8 mg/kg and 35.5 mg/kg, respectively.
Turning to `Cn1c(N)nc2c1C(=O)N1CCN=C1N2Cc1ccc(Cl)cc1`, half-maximal inhibition in the experiment listed under Cavia porcellus [1] (IC50) was put at 4.8 µg/mL (≈ 14.5 µM). Besides, the median effective dose (ED50) with Rattus norvegicus [2] is more than 30 mg/kg.
`CC1CN2C(=O)c3c(ncn3C)N(Cc3ccc(Cl)cc3)C2=N1` (centres undefined): in the experiment filed under Cavia porcellus [1], the IC50 was determined as 2.3 µg/mL (≈ 6.97 µM). Further, the results for the ED50 in the experiment on Rattus norvegicus [4], in the experiment with Rattus norvegicus [5] and with Rattus norvegicus [6] were 1.1 mg/kg, 3.4 mg/kg and 28.9 mg/kg, respectively.
In the experiment listed under Cavia porcellus [1], `N=C1c2[nH]cnc2N(Cc2ccc(Cl)cc2)C2=NCCN12` registered an IC50 of 19.8 µg/mL (≈ 65.8 µM). Besides, in the experiment on Rattus norvegicus [2], the 50% effective dose (ED50) was more than 30 mg/kg.
Regarding `O=C1c2nc[nH]c2N(CC2CCCCC2)C2=NCCN12`, 10 µg/mL (≈ 36.6 µM) corresponded to half-maximal inhibition in the experiment filed under Cavia porcellus [7] (IC50). Besides, the ED50 entry with Rattus norvegicus [8] was “inactive”.
For `O=C1c2[nH]cnc2N(Cc2ccccc2Cl)C2=NCCN12`, the IC50 in the experiment filed under Cavia porcellus [1] was found to be 49 µg/mL (≈ 162 µM).
With `Cn1cnc2c1C(=O)N1CCN=C1N2Cc1ccc(Cl)cc1`, in the experiment listed under Cavia porcellus [1], 2.9 µg/mL (≈ 9.18 µM) corresponded to half-maximal inhibition (IC50). This molecule also came in with an ED50 with Rattus norvegicus [4] of 8.8 mg/kg. Besides, the ED50 result in the experiment with Rattus norvegicus [8] is “inactive”.
On to `C[C@H]1N=C2N(Cc3ccc(Cl)cc3)c3[nH]cnc3C(=O)N2[C@H]1C`, for which the midpoint of inhibition in the experiment filed under Cavia porcellus [1], the IC50, lay at 0.7 µg/mL (≈ 2.12 µM). Besides, the ED50 in the experiment with Rattus norvegicus [4] amounted to 3 mg/kg; with Rattus norvegicus [5] it was 1.7 mg/kg; in the experiment with Rattus norvegicus [6], 28.5 mg/kg.
Take `O=C1c2nc[nH]c2N(Cc2ccccn2)C2=NCCN12`: inhibition in the experiment listed under Cavia porcellus [1] was half-maximal at 128 µg/mL (≈ 477 µM) (IC50). Also, the ED50 with Rattus norvegicus [3] is more than 25 mg/kg.
Molecule `Cc1nc2c([nH]1)N(Cc1ccc(Cl)cc1)C1=NC(C)(C)CN1C2=O` had an IC50 in the experiment filed under Cavia porcellus [1] of 1.7 µg/mL (≈ 4.94 µM). For the same molecule, the median effective dose (ED50) was found to be 7.3 mg/kg with Rattus norvegicus [4], 1.08 mg/kg with Rattus norvegicus [5] and 44.4 mg/kg in the experiment with Rattus norvegicus [6].
In the case of `O=C1c2[nH]c(Br)nc2N(Cc2ccc(Cl)cc2)C2=NCCN12`, the IC50 in the experiment listed under Cavia porcellus [7] was found to be 54 µg/mL (≈ 142 µM).
Molecule `Cc1nc2c(n1C)C(=O)N1CCN=C1N2Cc1ccc(Cl)cc1` gave an IC50 in the experiment filed under Cavia porcellus [1] of 8.4 µg/mL (≈ 25.5 µM).
Same read-out and setting: the same measure for `CCc1nc2c([nH]1)N(CC(C)C)C1=NCCN1C2=O`: 16.7 µg/mL (≈ 63.9 µM).
Turning to `CC1(C)CN2C(=O)c3[nH]cnc3N(Cc3ccc(Cl)cc3)C2=N1`, it took 14.3 µg/mL (≈ 43.4 µM) to reach half-maximal inhibition in the experiment filed under Cavia porcellus [1] (IC50). The median effective dose (ED50) with Rattus norvegicus [5] amounted to 3 mg/kg; with Rattus norvegicus [9], 35.3 mg/kg.
Molecule `CCCCn1cnc2c1C(=O)N1CCN=C1N2Cc1ccc(Cl)cc1` registered an IC50 in the experiment listed under Cavia porcellus [1] of 15.5 µg/mL (≈ 43.3 µM). The molecule also yielded an ED50 in the experiment on Rattus norvegicus [2] of more than 10 mg/kg.
Consider `Cn1c(Br)nc2c1C(=O)N1CCN=C1N2Cc1ccc(Cl)cc1`, for which the IC50 in the experiment listed under Cavia porcellus [7] was 3.9 µg/mL (≈ 9.88 µM). The ED50 entry with Rattus norvegicus [10] is “inactive”.
With `O=C1c2[nH]cnc2N(Cc2ccc(Cl)cc2)C2=NCCN12`, the IC50 in the experiment listed under Cavia porcellus [1] was determined as 14 µg/mL (≈ 46.4 µM); in the experiment listed under Rattus norvegicus [13] it was 490 µM. For the same molecule, the results for the 50% effective dose (ED50) in the experiment with Rattus norvegicus [11], in the experiment on Rattus norvegicus [12] and in the experiment on Rattus norvegicus [5] were 8.4 mg/kg, 2.4 mg/kg and 0.9 mg/kg, respectively. Also, testing at 33 mg/kg with Rattus norvegicus [14] gave an inhibition in vivo of 11.5%.
In turn, `CC1CN2C(=O)c3[nH]cnc3N(Cc3ccc(Cl)cc3)C2=N1` (centres undefined) came in with an IC50 in the experiment listed under Cavia porcellus [1] of 3.7 µg/mL (≈ 11.7 µM). Also, the results for the ED50 in the experiment on Rattus norvegicus [4], with Rattus norvegicus [5] and in the experiment with Rattus norvegicus [6] were 2.1 mg/kg, 1.5 mg/kg and 10.6 mg/kg, respectively.
